From ChEMBL document CHEMBL4422661, “Design and Synthesis of a Novel and Selective Kappa Opioid Receptor (KOR) Antagonist (BTRX-335140)” (J Med Chem, 2019) come the findings set out here.

SMILES strings stand for the structures.

Data set [1] in a line: Volume of distribution at steady state in Sprague-Dawley rat at 1 mg/kg, iv by LC-MS/MS analysis. The data set is classed as ADME, organism-based. Conditions: in vivo. The gist of the method: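 Male Sprague-Dawley rats (350–400 g) received the monotartrate salt in 10:10:80 DMSO/Tween 80/water at 1 mg ml⁻¹, 1 mg kg⁻¹ i.v. or 2 mg kg⁻¹ p.o. Peripheral whole blood was sampled at 5, 15 and 30 min and 1, 2, 4, 6 and 8 h after dosing.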

A short description of data set [2]: AUCt in Sprague-Dawley rat at 1 mg/kg, iv by LC-MS/MS analysis. Type of data set: ADME, organism-based. Conditions: in vivo. Summed up: (§1)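 Whole blood (250 μL) drawn via jugular vein cannula, n = 3. The iv route was sampled at 5, 15 and 30 min and 1, 2, 4, 8 and 24 h; the oral route at 15 and 30 min and 1, 2, 4, 8 and 24 h. LC-MS/MS quantitation.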
Data set [3] is described as follows: Cmax in Sprague-Dawley rat at 5 mg/kg, po by LC-MS/MS analysis. Type of data set: ADME, organism-based. The arrangement: dose 5 mg/kg, route oral. Conditions: in vivo.
Data set [4] in a line: AUCt in Sprague-Dawley rat at 5 mg/kg, po by LC-MS/MS analysis. Type of data set: ADME, organism-based. Conditions: in vivo. Summed up:
as §1

Data set [5] can be described thus: Oral bioavailability in Sprague-Dawley rat at 5 mg/kg by LC-MS/MS analysis. The data set is classed as ADME, organism-based. The following applies: in vivo.
A short description of data set [6]: AUCt in C57B16 mouse at 3 mg/kg, iv by LC-MS/MS analysis. The data set is classed as ADME, organism-based. The following applies: in vivo.
The nature of data set [7]: Volume of distribution at steady state in C57B16 mouse at 3 mg/kg, iv by LC-MS/MS analysis. Type of data set: ADME, organism-based. The following applies: in vivo.
The nature of data set [8]: Cmax in C57B16 mouse at 10 mg/kg, po by LC-MS/MS analysis. Type of data set: ADME, organism-based. More on the design: dose 10 mg/kg, route oral. The following applies: in vivo.
The nature of data set [9]: AUCt in C57B16 mouse at 10 mg/kg, po by LC-MS/MS analysis. The data set is classed as ADME, organism-based. The following applies: in vivo.
A short description of data set [10]: Oral bioavailability in C57B16 mouse at 10 mg/kg by LC-MS/MS analysis. Type of data set: ADME, organism-based. Conditions: in vivo.
Data set [11] can be described thus: Ratio of drug uptake in Sprague-Dawley rat brain to plasma at 5 mg/kg, po after 1 hr by LC-MS/MS analysis. Type of data set: ADME, organism-based. The gist of the method:
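Fasted male rats (n = 2) received the monotartrate salt orally at 5 mg kg⁻¹. Plasma, brain and CSF levels were measured 1 h after dosing, and the ratio was taken from mean values.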

Data set [12] can be described thus: Solubility of the compound at pH 7.4. Type of data set: physicochemical. Conditions: buffer.
Data set [13] in a line: Cmax in Sprague-Dawley rat at 2 mg/kg, po by LC-MS/MS analysis. The data set is classed as ADME, organism-based. More on the design: dose 2 mg/kg, route oral. The following applies: in vivo. The gist of the method:
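Male Sprague-Dawley rats (350–400 g) given monotartrate salt as 1 mg ml⁻¹ solution in 10:10:80 DMSO/Tween 80/water, 1 mg kg⁻¹ i.v. or 2 mg kg⁻¹ p.o.; peripheral whole blood sampled at 5, 15, 30 min and 1, 2, 4, 6, 8 h; concentrations by LC-MS/MS.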

Data set [14] is described as follows: AUC (0 to infinity) in Sprague-Dawley rat at 1 mg/kg, iv by LC-MS/MS analysis. The arrangement: dose 1 mg/kg, route intravenous, time infinity. Type of data set: ADME, organism-based. Conditions: in vivo.
Data set [15] can be described thus: Oral bioavailability in Sprague-Dawley rat at 2 mg/kg by LC-MS/MS analysis. The data set is classed as ADME, organism-based. Conditions: in vivo.
Data set [16] in a line: AUC (0 to infinity) in Sprague-Dawley rat at 2 mg/kg, po by LC-MS/MS analysis. The data set is classed as ADME, organism-based. More on the design: dose 2 mg/kg, time infinity, route oral. The following applies: in vivo. Summed up:
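Male Sprague-Dawley rats (350–400 g) dosed orally as the monotartrate salt, a 1 mg ml⁻¹ solution in 10:10:80 DMSO/Tween 80/water (v/v/v). Peripheral whole blood sampled at 5, 15 and 30 min and 1, 2, 4, 6 and 8 h post-dose. Concentrations measured by LC-MS/MS.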

Data set [17] can be described thus: Ratio of drug uptake in C57B16 mouse brain to plasma at 10 mg/kg, ip after 30 mins by LC-MS/MS analysis. Type of data set: ADME, organism-based. Conditions: 0.5 h. Summed up: (§2)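 C57Bl6 mice (n = 6) were given the monotartrate salt i.p. at 10 mg kg⁻¹ (1 mg ml⁻¹ in DMSO/Tween 80/water 1:1:8). Plasma (EDTA) and brain were taken at 30 and 120 min. Brain homogenate was precipitated with acetonitrile, levels were measured by LC-MS/MS, and values were derived by noncompartmental fitting.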

Data set [18] in a line: Ratio of drug uptake in C57B16 mouse brain to plasma at 10 mg/kg, ip after 120 mins by LC-MS/MS analysis. Type of data set: ADME, organism-based. Conditions: 2 h. The gist of the method: as §2

On to `CCc1cc(F)c2nc(N3CCC(NC4CCOCC4)CC3)c(-c3nc(C)no3)c(C)c2c1.O=C(O)C(O)C(O)C(=O)O`, for which the results for the Vdss in data set [1] and in [7] were 13.8 L/kg and 7.72 L/kg, respectively. The AUCt in data set [2] amounted to 153 ng·h/mL; in data set [4], 232 ng·h/mL; in data set [6], 725 ng·h/mL; in [9] it was 265 ng·h/mL. Moreover, the Cmax in data set [3] amounted to 39.1 ng/mL; in [8], 80.9 ng/mL. Moreover, the F in data set [5] was 30.2%; in data set [10], 12%. Further, the BPR in data set [11] was found to be 2.2. The compound further yielded a solubility in data set [12] of 74 µM.

Compound `Cc1ccc2nc(N3CCC(NC4CCOCC4)CC3)c(-c3nc(C)no3)cc2c1.O=C(O)C(O)C(O)C(=O)O` yielded a Cmax in data set [13] of 110.16 ng/mL. In data set [1], the Vdss worked out at 12.95 L/kg. Besides, the values for the AUC in data set [14] and in data set [16] were 12740 ng·min/mL and 1705 ng·min/mL, respectively. Further, in data set [15], the F was 20%. Also, the BPR in data set [17] is 2.9; in data set [18], 3.8.

As usually defined, the Vdss is a proportionality between amount in the body and measured concentration, not a real space. Low values mean little distribution into tissue, high ones wide distribution into tissue. By Cmax is commonly meant the highest concentration seen after dosing. Usually solubility stands for how much of the substance goes into solution per volume. Read a low solubility as little dissolved substance. In general, AUC refers to the area under the concentration-time curve, a measure of exposure.
